Results on twelve compounds are retold here after ChEMBL document CHEMBL4411326 (J Med Chem, 2019).

Activity calls are given as the source filed them. No cut-off for these calls is given here.

The species entered for one assay is Rattus norvegicus. Nature of the assay: Selectivity ratio of Ki for alpha7* nAChR in rat brain P2 membranes to Ki for alpha4beta2* nAChR in Wistar rat cerebral cortex membranes. The class given is cell membranes.
Assay [1] concerns the target T1, Neuronal acetylcholine receptor subunit alpha-7 (Rattus norvegicus, UniProt Q05941). The assay is described as follows: Displacement of [3H]-methyllycaconitine from alpha7* nAChR in rat brain P2 membranes after 2.5 hrs by liquid scintillation spectrometry. The class given is cell membranes. For orientation: Loss of bound radioactivity is the signal in a displacement assay; it reports binding, not function.

The nature of assay [2]: Displacement of [3H]-cytisine from alpha4beta2* nAChR in Wistar rat cerebral cortex membranes after 75 mins. The assay is classed as cell membranes.
For assay [3], the target named is Neuronal acetylcholine receptor subunit alpha-7 (Rattus norvegicus) (UniProt Q05941). The assay is described as follows: Displacement of [3H]-methyllycaconitine from alpha7* nAChR in rat brain P2 membranes at 1 uM after 2.5 hrs by liquid scintillation spectrometry relative to control. The class given is cell membranes. The method, boiled down: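 [3H]-Methyllycaconitine binding on rat brain minus cortex, striatum and cerebellum […]. Percent inhibition measured at 1 μM compound. Four independent experiments in duplicate.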
Neuronal acetylcholine receptor subunit alpha-7 (Rattus norvegicus), sequence (Q05941 whole entry): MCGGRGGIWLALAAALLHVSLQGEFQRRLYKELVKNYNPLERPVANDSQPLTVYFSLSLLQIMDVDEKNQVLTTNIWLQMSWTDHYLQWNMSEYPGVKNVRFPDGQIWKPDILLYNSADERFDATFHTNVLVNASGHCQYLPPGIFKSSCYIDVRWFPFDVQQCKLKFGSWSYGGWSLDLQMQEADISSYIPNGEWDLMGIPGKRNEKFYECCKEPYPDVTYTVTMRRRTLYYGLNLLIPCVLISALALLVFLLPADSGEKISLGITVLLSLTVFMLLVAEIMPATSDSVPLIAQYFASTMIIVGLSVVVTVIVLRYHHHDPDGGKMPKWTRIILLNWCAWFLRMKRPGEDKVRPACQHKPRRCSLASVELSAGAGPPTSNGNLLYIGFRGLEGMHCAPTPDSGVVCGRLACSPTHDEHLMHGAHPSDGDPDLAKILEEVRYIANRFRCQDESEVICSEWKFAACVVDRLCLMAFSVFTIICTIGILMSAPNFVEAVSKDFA

Assay [4] is described as follows: (§1) Agonist activity at nAChR in human SH-SY5Y cells assessed as increase in intracellular Ca2+ levels measured every 2 secs for 3 mins by Fluo4AM-fluorescent dye based assay. The assay is classed as cell-based. As to conditions: 0.05 h. The method in brief: (§2)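 SH-SY5Y cells (native nAChRs) in DMEM/F12 with 10% FBS were plated at 5000-10000 cells/well and grown 48-72 h. Cells were loaded with Fluo-4 AM (1.824 μM) and probenecid (1.25 mM). Compound was added just before reading; fluorescence at ex/em 485/535 nm. Mean ± SEM of three independent experiments, each with 5-6 measurements.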

For assay [5], the target named is T1, Neuronal acetylcholine receptor subunit alpha-7. The assay is described as follows: Agonist activity at rat alpha7 nAChR expressed in Xenopus laevis oocytes after 4 to 5 days at -60 mV holding potential by […] assay. The class given is cell-based. The method, boiled down:
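Two-electrode voltage clamp on defolliculated stage V-VI Xenopus laevis oocytes (collagenase 2 mg/mL, 2 h, 21-24 °C, Ca2+-free Barth's, pH 7.6). Oocytes were injected with 9.2 ng cRNA of human α3+β2 (1:1) or rat α7 plus chaperone NACHO (2:1). Agonist applications were separated by 5 min washout in normal frog Ringer's.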
In general terms: Patch clamp records ionic current or voltage across a cell membrane.

Assay [6] has as its target Neuronal acetylcholine receptor subunit alpha-7 (Homo sapiens, UniProt P36544). The assay is described as follows: Agonist activity at human alpha7 nAChR expressed in mouse Neuro2a cells co-expressing chaperone NACHO assessed as increase in intracellular Ca2+ levels in presence of PNU120596 by calcium flux assay. The assay is classed as cell-based. (A change in cytosolic calcium serves as a functional read-out for many receptors and channels.)

Another assay relates to SH-SY5Y. The assay is described as §1. The class given is cell-based. The method in brief: as §2

Neuronal acetylcholine receptor subunit alpha-7 (Homo sapiens, UniProt P36544), sequence (P36544 whole entry): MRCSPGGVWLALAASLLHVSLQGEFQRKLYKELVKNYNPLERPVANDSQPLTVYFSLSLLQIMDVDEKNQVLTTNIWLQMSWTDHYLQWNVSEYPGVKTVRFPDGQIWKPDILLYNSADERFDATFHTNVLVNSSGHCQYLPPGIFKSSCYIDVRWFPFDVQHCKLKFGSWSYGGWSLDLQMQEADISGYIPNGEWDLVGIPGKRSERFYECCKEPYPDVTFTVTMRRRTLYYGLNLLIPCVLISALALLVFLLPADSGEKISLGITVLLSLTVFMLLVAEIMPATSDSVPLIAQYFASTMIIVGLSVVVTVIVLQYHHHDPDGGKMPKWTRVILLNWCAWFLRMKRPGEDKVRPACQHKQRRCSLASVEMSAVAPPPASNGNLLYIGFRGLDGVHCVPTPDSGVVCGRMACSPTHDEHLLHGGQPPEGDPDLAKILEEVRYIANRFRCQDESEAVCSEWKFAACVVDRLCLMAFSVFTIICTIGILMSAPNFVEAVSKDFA
T1 sequence (Q05941 whole entry): as the sequence (Q05941 whole entry) above

For orientation: Ki means the equilibrium dissociation constant of an inhibitor or competing ligand from its target. In the case of `CN[C@@H]1[C@@H]2CC[C@@H](C2)[C@H]1c1ccc(Cl)nc1`, in the assay filed under Rattus norvegicus, the Ratio Ki is 37. The Ki in assay [1] amounted to 116 nM; in assay [2] it was 3.12 nM.

One may read the inhibition as the relative decrease from the control value, in per cent. High values mean a strong effect, low ones a weak effect. Compound `N[C@@H]1[C@H]2CC[C@H](C2)[C@H]1c1cccnc1` gave an inhibition in assay [3] of 30%. Besides, the figures for the Ki in assay [1] and in assay [2] were greater than 1000 nM and 166 nM, respectively.

With `N[C@@H]1[C@H]2CC[C@H](C2)[C@H]1c1ccc(Cl)nc1`, the inhibitory constant (Ki) in assay [1] was 227 nM; in assay [2], 28 nM.

For orientation: EC50 means the concentration at which the effect is half-maximal. Take `N[C@@H]1[C@@H]2CC[C@@H](C2)[C@H]1c1cccnc1`: the EC50 in assay [4] was 1920 nM; in assay [5] it was 5980 nM; in assay [6] it was 48 nM. Besides, the inhibitory constant (Ki) stood at 46 nM in assay [1] and 2.11 nM in assay [2].

On to `CN(C)[C@@H]1[C@@H]2CC[C@@H](C2)[C@H]1c1cccnc1`, for which the Ratio Ki in the assay listed under Rattus norvegicus is greater than 17. Also, the inhibition in assay [3] was determined as 8%. For the same compound, the Ki in assay [1] was greater than 1000 nM; in assay [2], 59 nM.

As for `CN(C)[C@@H]1[C@@H]2CC[C@@H](C2)[C@H]1c1ccc(Cl)nc1`, the outcome in the assay on SH-SY5Y was inactive. For the same compound, the inhibition in assay [3] was 33%. The Ki in assay [1] was greater than 1000 nM; in assay [2], 43 nM. In addition, the EC50 in assay [5] is greater than 10000 nM; in assay [6], 6450 nM.

`CN[C@@H]1[C@H]2CC[C@H](C2)[C@H]1c1cccnc1`: in assay [3], the inhibition turned out to be 15%. Besides, the values for the Ki in assay [1] and in assay [2] were greater than 1000 nM and 206 nM, respectively.

In the case of `CN1CCC[C@H]1c1cccnc1` [NICOTINE], in assay [4], the EC50 stood at 22500 nM. The compound further yielded an inhibition constant (Ki) in assay [2] of 2.31 nM.

Consider `CN[C@@H]1[C@@H]2CC[C@@H](C2)[C@H]1c1cccnc1`, for which, in the assay with SH-SY5Y, the outcome was inactive. For the same compound, the Ki in assay [1] worked out at 352 nM; in assay [2], 10.2 nM. The EC50 in assay [5] was greater than 10000 nM; in assay [6] it was 2290 nM.

In the case of `CN(C)[C@@H]1[C@H]2CC[C@H](C2)[C@H]1c1ccc(Cl)nc1`, the inhibition in assay [3] stood at 18%. The Ki in assay [1] was greater than 1000 nM; in assay [2] it was 294 nM.

On to `N[C@@H]1[C@@H]2CC[C@@H](C2)[C@H]1c1ccc(Cl)nc1`, for which the EC50 in assay [4] is 220 nM; in assay [5] it was 2710 nM; in assay [6], 24 nM. The Ki in assay [1] was 10.5 nM; in assay [2], 1.31 nM.

`CN(C)[C@@H]1[C@H]2CC[C@H](C2)[C@H]1c1cccnc1`: the Ratio Ki in the assay filed under Rattus norvegicus was greater than 2. Moreover, the inhibition in assay [3] worked out at 6%. The Ki is greater than 1000 nM in assay [1] and 554 nM in assay [2].
